In ChEMBL document CHEMBL1142284, “Identification of N-(quinolin-8-yl)benzenesulfonamides as agents capable of down-regulating NFkappaB activity within two separate high-throughput screens of NFkappaB activation” (Bioorg Med Chem Lett, 2008):
The source made the active and inactive calls. No cut-off for these calls is given here. Peptide text beside a SMILES is read from it. * marks the point of attachment. Cbz = O=C(OCc1ccccc1)*

How the values were obtained:
[1] = target: T1, NF-kappa-B inhibitor alpha (Homo sapiens) (UniProt P25963); experiment: Induction of human IkappaBalpha stabilization in OCI-Ly3 cells assessed as ratio of green light emiting IkappaBalpha-fused luciferase expression to red light emiting native luciferase expression; assay type: cell-based
T1 sequence (whole entry): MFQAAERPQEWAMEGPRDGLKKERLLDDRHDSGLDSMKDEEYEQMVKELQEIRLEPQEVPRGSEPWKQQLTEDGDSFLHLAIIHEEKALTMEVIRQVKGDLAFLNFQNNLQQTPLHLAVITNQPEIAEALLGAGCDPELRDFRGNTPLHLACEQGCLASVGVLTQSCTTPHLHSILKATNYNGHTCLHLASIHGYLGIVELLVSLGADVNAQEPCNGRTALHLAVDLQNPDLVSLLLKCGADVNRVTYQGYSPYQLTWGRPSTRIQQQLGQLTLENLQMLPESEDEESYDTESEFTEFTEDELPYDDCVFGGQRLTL
Procedure, shortened: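 Dual-luciferase IκBα stabilization assay: doxycycline induces both an IκBα-CBG68 fusion (green luminescence) and a CBR control (red luminescence), and the red signal normalizes for nonspecific effects. EC50 comes from the green/red luminescence ratio. Each experiment was a concentration titration run in duplicate with concentration-response curve fitting, and values are averages of two to three experiments.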

[2] = target: T1, NF-kappa-B inhibitor alpha (Homo sapiens); experiment: Induction of human IkappaBalpha stabilization in OCI-Ly3 cells by green light emiting IkappaBalpha-fused luciferase reporter gene assay; assay type: cell-based
Procedure, shortened: (§1)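 The IκBα-CBG68 fusion (green luminescence) and the CBR control reporter (red) were induced with doxycycline. The read-out was green luminescence, and EC50 is given with % efficacy relative to the MG-132 positive control. Each experiment was a concentration titration run in duplicate with concentration-response curve fitting, and values are averages of two to three experiments.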

OCI-Ly3 = experiment: (§2) Cytotoxicity against NF-kappaB overexpressing human OCI-Ly3 cells after 4 hrs; assay type: functional, cell-based
[3] = target: Transcription factor p65 (Homo sapiens) (UniProt Q04206); experiment: Inhibition of TNF-alpha-stimulated human NF-kappaB p65 RelA subunit nuclear translocation in HUVEC
Transcription factor p65 (Homo sapiens), sequence (Q04206 whole entry): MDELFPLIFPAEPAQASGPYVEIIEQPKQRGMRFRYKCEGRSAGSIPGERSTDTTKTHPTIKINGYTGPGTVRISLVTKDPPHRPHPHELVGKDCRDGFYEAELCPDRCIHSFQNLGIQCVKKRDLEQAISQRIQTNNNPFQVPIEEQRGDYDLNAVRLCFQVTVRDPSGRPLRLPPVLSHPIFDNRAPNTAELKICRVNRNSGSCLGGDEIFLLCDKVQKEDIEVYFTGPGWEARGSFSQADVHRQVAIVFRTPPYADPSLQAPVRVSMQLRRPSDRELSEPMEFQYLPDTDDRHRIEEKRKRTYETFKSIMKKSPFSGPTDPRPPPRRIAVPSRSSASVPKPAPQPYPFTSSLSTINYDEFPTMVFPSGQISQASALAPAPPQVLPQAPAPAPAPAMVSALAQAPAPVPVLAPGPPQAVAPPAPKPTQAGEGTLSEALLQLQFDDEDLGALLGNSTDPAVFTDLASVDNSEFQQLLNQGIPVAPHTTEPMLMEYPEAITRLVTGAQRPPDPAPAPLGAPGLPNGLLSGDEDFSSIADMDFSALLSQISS
Procedure, shortened: (§3)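 HUVEC (fewer than 8 passages) were seeded at 3,000 cells/well. Compounds were added in 8-point series, either from 10 µM final in media with 0.33% DMSO diluted 1:3, or from 8 µM diluted 1:2. After 3.5 h with compound, cells were stimulated with […] for 30 min. Cells were then fixed, permeabilized, stained with Hoechst and with anti-p65 plus an Alexa 647 secondary, and imaged automatically. IC50 is from curve fitting of one experiment run in triplicate, with BAY 11-7082 as the positive control.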

[4] = (§4) Inhibition of TNFalpha stimulated human NF-kappaB-mediated beta lactamase gene expression in HUVEC; assay type: cell-based
[5] = target: T1, NF-kappa-B inhibitor alpha (Homo sapiens); experiment: Induction of human IkappaBalpha stabilization in OCI-Ly3 cells by green light emiting IkappaBalpha-fused luciferase reporter gene assay relative to control; assay type: cell-based; procedure, shortened: as §1
[6] = as §2; assay type: functional, cell-based; conditions: OCI-Ly3, 4 h
[7] = target: Transcription factor p65 (Homo sapiens) (UniProt Q04206); experiment: Inhibition of TNF-alpha-stimulated human NF-kappaB p65 RelA subunit nuclear translocation in HUVEC relative to control; assay type: cell-based; procedure, shortened: as §3
HUVEC [8] = experiment: Inhibition of human E3 ubiquitin ligase-mediated IkappaBalpha ubiquitination in HUVEC; assay type: cell-based
HUVEC [9] = experiment: as §4; assay type: cell-based

| Structure (SMILES) | Activity [1] | Activity [2] | Activity [3] | IC50 [4] | Efficacy [5] | Efficacy [7] | Activity (HUVEC [8]) | Activity (HUVEC [9]) | Activity (OCI-Ly3) | IC50 [6] |
| --- | --- | --- | --- | --- | --- | --- | --- | --- | --- | --- |
| COc1cccc2nc(-c3cccs3)nc(NN3C(=O)C=C(C)C3=O)c12 [AS-602868] | inactive | inactive | inactive | 2 µM |  |  |  |  | inactive |  |
| COc1cc(NS(=O)(=O)c2ccc(C)cc2)c2nc(C)ccc2c1 |  |  |  | > 57 µM | 150% | > 90% |  |  |  | > 57 µM |
| O=S(=O)(Nc1cccc2cccnc12)c1ccccc1 |  |  |  | 8 µM | 350% | > 90% |  |  | inactive |  |
| Cc1cnc2c3c(ccc2c1)-c1ccccc1S(=O)(=O)N3 |  |  |  | 8.1 µM | 32% |  |  |  | inactive |  |
| Cc1ccc2cccc(NS(=O)(=O)c3ccccc3[N+](=O)[O-])c2n1 |  |  |  | 6 µM | 200% | > 90% |  |  | inactive |  |
| O=[N+]([O-])c1ccccc1S(=O)(=O)Nc1cccc2cccnc12 |  |  |  | 10 µM | 620% | > 90% |  |  | inactive |  |
| [O-][S+](c1ccccc1)c1ccc2nnnn2n1 (configuration not stated) |  |  |  |  |  |  | Active |  |  |  |
| Cc1ccc2ccc3c(c2n1)NS(=O)(=O)c1ccc(C(F)(F)F)cc1-3 |  |  |  | 3.6 µM | 700% | > 90% |  |  | inactive |  |
| COc1cc(NS(=O)(=O)c2ccc(C)cc2[N+](=O)[O-])c2ncccc2c1 |  |  |  | 4 µM | 60% | > 90% |  |  |  | > 57 µM |
| Nc1ccccc1S(=O)(=O)Nc1cccc2cccnc12 |  |  |  | 13.5 µM | 300% | > 90% |  |  |  | > 57 µM |
| Cc1ccc([N+](=O)[O-])cc1S(=O)(=O)Nc1cccc2cccnc12 |  |  |  | 1.8 µM | 18% | > 90% |  |  |  | > 57 µM |
| O=S1(=O)Nc2c(ccc3cccnc23)-c2cc(O)ccc21 |  |  | inactive |  |  |  |  |  |  |  |
| Cc1ccc2cccc(NS(=O)(=O)c3ccccc3N)c2n1 |  |  |  | 5.5 µM | 250% | > 90% |  |  | inactive |  |
| CC(C)C[C@@H](C=O)NC(=O)[C@H](CC(C)C)NC(=O)[C@H](CC(C)C)NC(=O)OCc1ccccc1 [MG-132] (Cbz-Leu-Leu-Leu-aldehyde) |  |  |  | 0.6 µM | 100% |  |  |  |  | > 10 µM |
| O=S(=O)(Nc1cccc2cccnc12)c1cccs1 |  |  |  | 7 µM | 250% | > 90% |  |  | inactive |  |
| O=[N+]([O-])c1cc(C(F)(F)F)ccc1S(=O)(=O)Nc1cccc2cccnc12 |  |  |  | 1.3 µM | 200% | > 90% |  |  |  | > 57 µM |
| COc1ccc2c(c1)-c1ccc3ccc(C)nc3c1NS2(=O)=O |  |  |  | 3.2 µM | 200% | > 90% |  |  |  | > 57 µM |
| Cc1ccc2cccc(NS(=O)(=O)c3ccc(Cl)s3)c2n1 |  |  |  | 1.3 µM | 60% | > 90% |  |  |  | > 10 µM |
| Cc1ccc2cccc(NS(=O)(=O)c3ccc(Br)s3)c2n1 |  |  |  | 5 µM | 22% | 75% |  |  |  | > 57 µM |
| O=S(=O)(Nc1cccc2cccnc12)c1ccc(Br)s1 |  |  |  | 3.4 µM | 170% | > 90% |  |  | inactive |  |
| O=[N+]([O-])c1ccc(S(=O)(=O)Nc2cccc3cccnc23)cc1 |  |  |  | 5 µM | 560% | > 90% |  |  | inactive |  |
| COc1ccc2c(c1)-c1ccc3cccnc3c1NS2(=O)=O |  |  |  | 1.3 µM | 20% | > 90% |  |  | inactive |  |
| COc1cnc2c3c(ccc2c1)-c1ccccc1S(=O)(=O)N3 |  |  |  |  |  | > 90% |  |  |  |  |

Further lines, with some results ahead:

| Activity [1] | Activity [2] | Activity [3] | IC50 [4] | Efficacy [5] | Efficacy [7] | Activity (HUVEC [8]) | Activity (HUVEC [9]) | Structure (SMILES) | Activity (OCI-Ly3) | IC50 [6] |
| --- | --- | --- | --- | --- | --- | --- | --- | --- | --- | --- |
|  |  |  |  |  | > 90% |  |  | Cc1ccc(S(=O)(=O)/C=C/C#N)cc1 |  |  |
|  |  |  | 0.8 µM | 60% | > 90% |  |  | Cc1ccc2c(c1)-c1ccc3cccnc3c1NS2(=O)=O |  | > 57 µM |
|  |  |  | 6 µM | 275% | > 90% |  |  | Cc1ccc(S(=O)(=O)Nc2cccc3cccnc23)c([N+](=O)[O-])c1 |  | > 57 µM |
|  |  | inactive | > 57 µM | 23% |  |  |  | COc1cc(NS(=O)(=O)c2ccc(C)cc2N)c2nc(C)ccc2c1 | inactive |  |
|  |  |  |  |  | 78% |  |  | COc1ccc(S(=O)(=O)Nc2cccc3ccc(C)nc23)c([N+](=O)[O-])c1 |  |  |
|  |  |  | 1 µM | 110% | > 90% |  |  | Cc1ccc2cccc(NS(=O)(=O)c3cccc([N+](=O)[O-])c3)c2n1 |  | > 57 µM |
|  |  |  | 1.2 µM | 32% | > 90% |  |  | O=S1(=O)Nc2c(ccc3cccnc23)-c2cc(C(F)(F)F)ccc21 | inactive |  |
|  |  |  | 13 µM | 50% | > 90% |  |  | Cc1ccc2cccc(NS(=O)(=O)c3ccc(C(F)(F)F)cc3[N+](=O)[O-])c2n1 |  | > 57 µM |
|  |  |  | 6.7 µM | 120% | > 90% |  |  | Cc1ccc2ccc3c(c2n1)NS(=O)(=O)c1ccc(O)cc1-3 |  | > 57 µM |
|  |  |  | 1.9 µM | 66% | > 90% |  |  | O=S1(=O)Nc2c(ccc3cccnc23)-c2cc(Cl)ccc21 | inactive |  |
|  |  |  | 2 µM | 34% | > 90% |  |  | COc1cc2cccnc2c2c1-c1cc(C)ccc1S(=O)(=O)N2 | inactive |  |
|  |  |  | 1 µM | 190% | > 90% |  |  | O=S(=O)(Nc1cccc2cccnc12)c1ccc(Cl)s1 |  | > 57 µM |
|  |  | inactive |  |  |  |  | inactive | COc1cc(NS(=O)(=O)c2ccc(C)cc2[N+](=O)[O-])c2nc(C)ccc2c1 |  | > 57 µM |
|  |  |  | 1.8 µM | 122% | > 90% |  |  | O=S1(=O)Nc2c(ccc3cccnc23)-c2cc(F)ccc21 | inactive |  |
|  |  |  | 3.4 µM | 120% | > 90% | inactive |  | O=S1(=O)Nc2c(ccc3cccnc23)-c2ccccc21 | inactive |  |
|  |  | inactive | > 57 µM |  |  |  |  | Cc1ccc2cccc(NS(=O)(=O)c3cc([N+](=O)[O-])ccc3C)c2n1 | inactive |  |
|  |  |  | 1.1 µM | 300% | > 90% |  |  | COc1cc2ccc(C)nc2c2c1-c1cc(C)ccc1S(=O)(=O)N2 |  | > 57 µM |
|  |  |  | 2 µM | 90% | > 90% |  |  | COc1cc(NS(=O)(=O)c2ccc(C)cc2N)c2ncccc2c1 |  | > 57 µM |
